Screening data deposited in PubChem by several laboratories.
NF-kB expr up – activators of NF-kB expression in neurons, primary screen, cell-based, HTS; human neuronal cells, NF-kB reporter expression; hits give high values; fold change at 12.5 µM; hit rate 1.6% among 190,000; in the data active = fold change above about 3.3
APP 5'UTR act – activators of APP 5'UTR luciferase reporter, primary screen, SH-SY5Y cells; activation, % at 2 µM; SH-SY5Y APP 5'UTR luciferase reporter, luminescence; zero percent = DMSO vehicle wells; hit rate 1% among 190,000;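 active = activation above a set limit, based on mean plus 3 SD of controls, cut at about 140% in these data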
STAT1 blocker – STAT1 signaling inhibitors, primary screen, cell-based, HTS, luciferase reporter; NIH 3T3 STAT1-luciferase reporter, IFN-gamma, luminescence; inhibition, % at 5.5 µM; hit rate 0.35% among 200,000; AID 920, 2007;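 active = inhibition above a set limit, the mean inhibition across all tested compounds plus 3 SD, cut at about 34% in these data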;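 also: 0% = IFN-gamma with DMSO and 100% = IFN-gamma with 300 µM nifuroxazide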
STAT1 act-1 – STAT1 signaling activators, primary screen, cell-based, HTS, luciferase reporter; NIH 3T3 STAT1-luciferase reporter, IFN-gamma, luminescence; 100% = IFN-gamma alone, no compound; hit rate 2.6% among 200,000; activation (% of control), % at 5.5 µM;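 active = activation above the screen-wide mean activation plus 3 SD, cut at about 130% in these data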;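 also: raw ratio to IFN-gamma control signal so 100% means no change and 0% no light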
STAT3 inh – IL-6 driven STAT3 reporter inhibitors, primary screen, U3A cells, luciferase, luminescence, MLSCN library; IL-6 STAT3-luciferase reporter; host cell line lacks STAT1; inhibition, % at 5.5 µM; hit rate 0.89% among 190,000; AID 862, 2007;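 active = inhibition above the mean inhibition across all screened compounds plus 3 SD, cut at about 44% in these data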;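 also: 0% = DMSO only wells and 100% = 100 µM nifuroxazide control wells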
STAT3 act-1 – IL-6 driven STAT3 reporter potentiators, primary screen, U3A cells, luciferase, luminescence, MLSCN library. activation (% of control), % at 5.6 µM. IL-6 STAT3-luciferase reporter; 100% = signal with IL-6 EC80 alone. AID 871, 2007. hit rate 0.91% among 190,000;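 active = activation above the screen-wide mean of compound activation plus 3 SD, cut at about 130% in these data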;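 also: 0% = background luminescence of wells with medium and substrate only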
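Material: STAT3-luciferase reporter U3A cells. Controls: IL-6-treated wells, 100% activation. Read-out: % activation versus median of IL-6-stimulated wells. Probe or stimulus: IL-6 stimulus at 33 ng/mL final. Timing: compound 1 h, then IL-6 6 h at 37 °C. Signal: reporter luminescence signal.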
STAT3 act-2 – STAT3 reporter potentiators, retest of hits, confirmation, U3A cells, luciferase, luminescence. shares compounds with STAT3 act-1. IL-6 potentiation; U3A cells lack STAT1; 100 means same as IL-6 alone. potentiation (% of control), % at 5.7 µM. hit rate 64% among 1,200;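 active = percent activation of the STAT3 luciferase reporter above a set limit taken from the earlier primary screen, cut at about 130% in these data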;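 also: 0% = background signal of medium plus substrate and 100% = median of IL-6 with DMSO wells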
NFkB act STAT3ct – NF-kB reporter activators in human cells, counter-screen for STAT3 activator project; shares compounds with STAT3 act-1; NF-kappaB reporter activation; activation (% of control), % at 5.7 µM; hit rate 11% among 1,200; AID 1309, 2008; in the data active = activation above about 120%;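 also: reporter induced by TNF-alpha stimulation; 100% = median of stimulated DMSO wells and 0% = no signal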
STAT1 act-2 – STAT1 reporter activators, IFN-gamma induced, counter-screen for STAT3 activator project, cell-based, NIH 3T3, luciferase luminescence; activation (% of control), % at 5.7 µM; shares compounds with STAT3 act-1; NIH 3T3 STAT1-luciferase reporter; hit rate 13% among 1,200;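 active = activation above the solvent-only control well mean plus 3 SD, set per screening run, cut at about 120% in these data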;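 also: 100% = IFN-gamma with DMSO median signal so 100% means no change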
* = called active by the depositor; . = not tested or not shown. The list is not random: actives were taken first. Their share in the collection is about 4.9%.

SMILES	NF-kB expr up	APP 5'UTR act	STAT1 blocker	STAT1 act-1	STAT3 inh	STAT3 act-1	STAT3 act-2	NFkB act STAT3ct	STAT1 act-2
C/C(=N\N1CCN(C)CC1)c1ccc(Cl)c(Cl)c1	1.2	-8	-3	103	7	96	.	.	.
Cn1nc(-c2ccccc2)c2nc3ccccc3nc21	1	-4	14	88	-51	150*	140*	105	93
COc1ccc(O)c(-c2cc(-c3cccs3)[nH]n2)c1	2.3	50	-16	115	-45	144*	128	113	105
Cn1nc(-c2ccc(Cl)cc2)c2cc(C(=O)NCCCN3CCCC3)sc21	1.2	10	3	97	-67	166*	155*	108	98
Cc1ccc(C)c(CN2C(=O)c3ccccc3S(=O)c3ccc(C(=O)N4CCN(c5ccccn5)CC4)cc32)c1 (centres undefined)	0.69	-14	4	98	7	99	.	.	.
Cn1ncc(C(N)=O)c1NC(=S)NC(=O)c1ccc(Br)o1	1.2	3	4	96	2	98	.	.	.
O=C(CNc1cccc2ccccc12)N/N=C/c1ccc(OC(=O)/C=C/c2ccco2)cc1	1.2	-1	-6	105	-59	156*	124	103	104
Cc1cccc(/C(N)=N/OC(=O)N2CCOCC2)c1	1.6	19	-18	116	4	101	.	.	.
COc1ccccc1/C=C(\NC(=O)c1ccc(OC)c(OC)c1)C(=O)Nc1cc([N+](=O)[O-])ccc1C	0.9	-7	3	97	2	99	.	.	.
O=S(=O)(NC(=NCCc1ccc(Cl)cc1)c1ccccc1Cl)c1cccs1	1.4	-1	-5	103	-3	107	.	.	.
CC(=O)Nc1cccc(N/C=C(\C=O)c2nc3ccccc3o2)c1	0.74	46	-10	109	-74	171*	176*	115	112
CC(Oc1ccc(Br)cc1)C(=O)NCc1ccccn1 (centres undefined)	1.1	13	-3	103	0	102	.	.	.
O=C(N/N=C/c1c[nH]c2ccccc12)c1[nH]c2ccc(Br)cc2c1-c1ccccc1	3.6*	-92	-9	109	-64	150*	115	157*	107
COC(=O)c1[nH]c2ccc(F)cc2c1NS(=O)(=O)c1ccc(OC)cc1OC	1	0	11	90	-45	143*	132	103	100
CN1CCN(c2ccc(Cl)cc2NC(=O)CCN2C(=O)c3ccccc3C2=O)CC1	1.2	-7	6	93	-11	112	.	.	.
COCCCNC(=O)c1cc2c(-c3ccc(Cl)cc3)nn(C)c2s1	0.77	-4	0	100	-50	151*	143*	105	96
CCN(CC)c1ccc(NC(=O)Cn2c(C(C)NC(=O)c3ccc(C)cc3)nc3ccccc32)cc1 (centres undefined)	1.4	-18	-7	104	2	103	.	.	.
Nc1nc(NCc2ccco2)nn1-c1ccccc1	1.6	2	-13	111	-53	147*	99	105	106
NC(=O)C1CCCN1 (centres undefined)	1	-11	-13	111	7	101	.	.	.
Cc1nnsc1SCCNC(=O)Nc1ccc(Cl)cc1	2	32	-27	122	-1	105	.	.	.
N#C/C(=C/c1ccccc1[N+](=O)[O-])c1nc(C2CC2)cs1	1.1	12	3	98	-57	147*	158*	108	119
Cc1oc2c(cc(NS(=O)(=O)c3cccs3)c3ccccc32)c1C(=O)OC(C)C	1.1	40	-1	102	-60	154*	131	107	108
CC(C)N1C(=O)CCC1C(=O)NCCc1ccc(Cl)cc1 (centres undefined)	1.2	6	3	97	-2	102	.	.	.
COC(=O)CCC(=O)Nc1ccc(C)cc1OC(=O)CCC(=O)OC	0.92	9	-1	105	-42	136*	108	100	98
O=C(Oc1ccccc1)c1cc2ccccc2o1	0.92	-4	2	98	2	103	.	.	.
SMILES	NF-kB expr up	APP 5'UTR act	STAT1 blocker	STAT1 act-1	STAT3 inh	STAT3 act-1	STAT3 act-2	NFkB act STAT3ct	STAT1 act-2
CCS(=O)(=O)N1CCN(Cc2c[nH]c3ccccc23)CC1	0.93	6	19	82	-40	142*	142*	100	89
CC1=CC(C)(C)[N+](C)(C)c2ccc(C)cc21	1	-3	2	99	2	101	.	.	.
CCOc1cc(-c2ccc(N)c(OCC)c2)ccc1N	0.96	-7	2	98	-61	155*	136*	102	98
O=C1C2=C(Nc3ccccc3SC2c2ccco2)c2ccccc21 (centres undefined)	1	21	-6	105	-36	137*	125	102	105
COc1ccc(C)c2sc(=NC(=O)c3ccccc3)n(C)c12	3.6*	32	-22	120	-33	136*	139*	148*	182*
COc1cc(NC(=O)c2cc3ccccc3o2)c(OC)cc1Br	1.1	0	0	100	-50	149*	135*	101	102
O=C(Nc1ccccc1)c1sc(Cl)nc1-c1ccccc1	1	-2	-6	105	-10	111	.	.	.
CC(=O)C(=Cc1cn(-c2ccccc2)nc1-c1ccccc1)C(C)=O	0.93	-5	-9	107	12	96	.	.	.
O=C(CSCc1ccc(F)cc1)NCc1ccco1	1.2	-2	-4	104	9	98	.	.	.
CCCOc1ccc(C(=O)Nc2ccc(C)cc2[N+](=O)[O-])cc1	1	0	-11	110	18	93	.	.	.
O=C(c1ccco1)[C@@H]1[C@@H]2C(=O)N(c3ccc(Br)cc3)C(=O)[C@@H]2C2c3ccccc3C=CN21 (some centres undefined)	.	2	-3	103	-48	142*	125	106	106
O=C(Nc1ccc(Cl)cn1)c1ccc2ccccc2n1	3.2	10	-14	112	-82	178*	192*	130*	137*
O=C(NCc1ccc(F)cc1)C(C(=O)NCc1ccc(F)cc1)c1ncc(C(F)(F)F)cc1Cl	1.1	15	4	95	4	106	.	.	.
